In ChEMBL document CHEMBL6115053, “Optimization and Characterization of N-Acetamide Indoles as Antimalarials That Target PfATP4” (J Med Chem, 2025):
Converted amounts (≈) assume the structure as drawn. “And” between values parts separate entries of the source, which are not always exact repeats. Identical values can stand only once. The source made the active and inactive calls. The calls are words filed in the database; no cut-off is given here.

Key:
[1] = system: Plasmodium falciparum; assay: Antiplasmodial activity against W454-resistant population 1 Plasmodium falciparum 3D7 harboring Plasmodium falciparum ATP4 L928F mutant by LDH assay; format: functional, organism-based
[2] = system: Plasmodium falciparum; assay: Antiplasmodial activity against Plasmodium falciparum 3D7 infected in RBC assessed as reduction in extracellular parasite growth at 0.7 µM measured for 8 hrs by Giemsa-staining based microscopic analysis; set-up: scale not given: the % may be the effect or the level left
[3] = system: Plasmodium falciparum; assay: Antiplasmodial activity against W454-resistant population 3 Plasmodium falciparum 3D7 harboring Plasmodium falciparum ATP4 L928F mutant by LDH assay; format: functional, organism-based
[4] = system: Plasmodium falciparum; assay: Antiplasmodial activity against W454-resistant population 2 Plasmodium falciparum 3D7 harboring Plasmodium falciparum ATP4 L928F mutant by LDH assay; format: functional, organism-based
[5] = system: Plasmodium falciparum; assay: Antiplasmodial activity against multidrug-resistant Plasmodium falciparum Dd2 harboring plasmodium falciparum ATP4 G358S mutant by SYBR green staining based analysis; format: functional, organism-based
[6] = system: Plasmodium falciparum; assay: Antiplasmodial activity against multidrug-resistant Plasmodium falciparum Dd2 harboring plasmodium falciparum ATP4 I398F/P990R/D1247Y mutant by SYBR green staining based analysis; format: functional, organism-based
[7] = system: Plasmodium falciparum; assay: Antiplasmodial activity against Plasmodium falciparum 3D7 infected in human […] cells incubated for 72 hrs; format: functional, organism-based; conditions: 3D7, 72 h
[8] = Metabolic stability in human liver microsome assessed as intrinsic clearance; format: ADME; conditions: microsomes
[9] = system: Plasmodium falciparum; assay: Antiplasmodial activity against Plasmodium falciparum Dd2-B2 assessed as parasite clearance at 3 times IC90 incubated for 5 days; format: functional, organism-based; conditions: time 5.0 day
[10] = system: Plasmodium falciparum; assay: Antiplasmodial activity against Plasmodium falciparum 3D7 harboring Plasmodium falciparum ATP4 […] mutant by SYBR green staining based flow cytometry analysis; format: functional, organism-based
[11] = Metabolic stability in rat hepatocyte […] assessed as intrinsic clearance measured per 10^6 cells; format: ADME, cell-based; conditions: hepatocytes
[12] = system: Plasmodium falciparum; assay: Antiplasmodial activity against N-(2,6-difluorophenyl)-2-(6-(5-methyl-1,3,4-oxadiazol-2-yl)-1H-indol-1-yl)acetamide-resistant Plasmodium falciparum Dd2 harbouring ATP4 genome with 2.8 fold CNV by SYBR green staining based analysis; format: functional, organism-based
[13] = system: HepG2; assay: Cytotoxicity against human HepG2 cells assessed as inhibition of cell growth incubated for 48 hrs by celltiterglo assay; format: toxicity, cell-based; conditions: hepg2, 48 h
[14] = Lipophilicity, logD of compound at pH 7.4 by shake-flask method; format: physicochemical; conditions: buffer
[15] = system: Plasmodium falciparum; assay: Antiplasmodial activity against N-(2,6-difluorophenyl)-2-(6-(5-methyl-1,3,4-oxadiazol-2-yl)-1H-indol-1-yl)acetamide-resistant Plasmodium falciparum Dd2 harboring plasmodium falciparum ATP4 F156L mutant by SYBR green staining based analysis; format: functional, organism-based
[16] = Aqueous solubility in PBS buffer at pH 7.4; format: physicochemical
[17] = system: Plasmodium falciparum; assay: Antimalarial activity against Plasmodium falciparum NF54 infected assessed as inhibition of male gamete formation incubated for 48 hrs by automated bright field microscopic analysis; format: functional, organism-based; conditions: NF54, 48 h
[18] = system: Plasmodium falciparum; assay: Antiplasmodial activity against N-(2,6-difluorophenyl)-2-(6-(5-methyl-1,3,4-oxadiazol-2-yl)-1H-indol-1-yl)acetamide-resistant Plasmodium falciparum Dd2 harboring plasmodium falciparum ATP4 D425E mutant by SYBR green staining based analysis; format: functional, organism-based
[19] = system: Plasmodium falciparum; assay: Antiplasmodial activity against Plasmodium falciparum 3D7 infected in RBC assessed as reduction in extracellular parasite growth at 0.03 uM measured for 8 hrs by Giemsa-staining based microscopic analysis; format: functional; set-up: scale not given: the % may be the effect or the level left
Outline: (§1)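 Giemsa-stained thin smears were read at 8 h and the percentages of extracellular and intracellular parasites counted, compared with untreated parasites at 0 h.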

[20] = system: Plasmodium falciparum; assay: Antiplasmodial activity against Plasmodium falciparum Dd2-B2 assessed as reduction in recrudescence measured for 42 days by flow cytometry; format: functional, organism-based; conditions: time 42.0 day
[21] = system: Plasmodium falciparum; assay: Antiplasmodial activity against Plasmodium falciparum 3D7 infected in RBC assessed as reduction in parasite growth measured for 8 hrs by Giemsa-staining based microscopic analysis; format: functional, organism-based; outline: as §1
[22] = system: Plasmodium falciparum; assay: Antiplasmodial activity against Plasmodium falciparum Dd2-B2; format: functional, organism-based
[23] = system: Plasmodium falciparum; assay: Antiplasmodial activity against asexual blood stage Plasmodium falciparum Dd2-B2 assessed as parasite recrudescence by measuring minimum inoculum of resistance measured for 40 days by flow cytometry; format: functional; conditions: time 40 day
[24] = Metabolic stability in mouse liver microsome assessed as intrinsic clearance; format: ADME; conditions: microsomes
[25] = system: Plasmodium falciparum; assay: Antiplasmodial activity against Plasmodium falciparum Dd2-B2 assessed as parasite clearance at 3 times IC90 incubated for 42 days by flow cytometry analysis; format: functional, organism-based; conditions: time 42.0 day
[26] = system: Plasmodium falciparum; assay: Antiplasmodial activity against asexual Plasmodium falciparum 3D7 infected in human […] cells assessed as reduction in parasite growth measured for 72 hrs by LDH assay; format: functional, organism-based; conditions: 3D7, 72 h
[27] = system: Plasmodium falciparum; assay: Antimalarial activity against Plasmodium falciparum NF54 infected assessed as inhibition of female gamete formation incubated for 48 hrs by automated bright field microscopic analysis; format: functional, organism-based; conditions: NF54, 48 h
[28] = Inhibition of Plasmodium falciparum Dd2 ATP4 assessed as reduction in Na+-ATPase activity incubated for 10 mins in presence of ATP
Outline: (§2)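 Membranes were prepared from Dd2-Polδ parasites (wild-type PfATP4) or Dd2-Polδ-PfATP4G358S parasites. ATPase activity was read as Pi production, with 1 mM Na2ATP, at high [Na+] (152 mM) and low [Na+] (2 mM). PfATP4-associated activity is the high-Na+ minus low-Na+ Pi, expressed as % of the high-Na+ control, over a concentration range. Data are means ± SEM of 2–5 independent membrane preparations.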

[29] = biological target: T1, P-type sodium-transporting ATPase4 (Plasmodium falciparum (isolate 3D7)) (UniProt A0A143ZZK9); assay: Inhibition of Plasmodium falciparum 3D7 ATP4 assessed as reduction in Na+-ATPase activity at 2 uM incubated for 10 mins under high [Na+] condition in absence of KAE609
T1 sequence (whole entry): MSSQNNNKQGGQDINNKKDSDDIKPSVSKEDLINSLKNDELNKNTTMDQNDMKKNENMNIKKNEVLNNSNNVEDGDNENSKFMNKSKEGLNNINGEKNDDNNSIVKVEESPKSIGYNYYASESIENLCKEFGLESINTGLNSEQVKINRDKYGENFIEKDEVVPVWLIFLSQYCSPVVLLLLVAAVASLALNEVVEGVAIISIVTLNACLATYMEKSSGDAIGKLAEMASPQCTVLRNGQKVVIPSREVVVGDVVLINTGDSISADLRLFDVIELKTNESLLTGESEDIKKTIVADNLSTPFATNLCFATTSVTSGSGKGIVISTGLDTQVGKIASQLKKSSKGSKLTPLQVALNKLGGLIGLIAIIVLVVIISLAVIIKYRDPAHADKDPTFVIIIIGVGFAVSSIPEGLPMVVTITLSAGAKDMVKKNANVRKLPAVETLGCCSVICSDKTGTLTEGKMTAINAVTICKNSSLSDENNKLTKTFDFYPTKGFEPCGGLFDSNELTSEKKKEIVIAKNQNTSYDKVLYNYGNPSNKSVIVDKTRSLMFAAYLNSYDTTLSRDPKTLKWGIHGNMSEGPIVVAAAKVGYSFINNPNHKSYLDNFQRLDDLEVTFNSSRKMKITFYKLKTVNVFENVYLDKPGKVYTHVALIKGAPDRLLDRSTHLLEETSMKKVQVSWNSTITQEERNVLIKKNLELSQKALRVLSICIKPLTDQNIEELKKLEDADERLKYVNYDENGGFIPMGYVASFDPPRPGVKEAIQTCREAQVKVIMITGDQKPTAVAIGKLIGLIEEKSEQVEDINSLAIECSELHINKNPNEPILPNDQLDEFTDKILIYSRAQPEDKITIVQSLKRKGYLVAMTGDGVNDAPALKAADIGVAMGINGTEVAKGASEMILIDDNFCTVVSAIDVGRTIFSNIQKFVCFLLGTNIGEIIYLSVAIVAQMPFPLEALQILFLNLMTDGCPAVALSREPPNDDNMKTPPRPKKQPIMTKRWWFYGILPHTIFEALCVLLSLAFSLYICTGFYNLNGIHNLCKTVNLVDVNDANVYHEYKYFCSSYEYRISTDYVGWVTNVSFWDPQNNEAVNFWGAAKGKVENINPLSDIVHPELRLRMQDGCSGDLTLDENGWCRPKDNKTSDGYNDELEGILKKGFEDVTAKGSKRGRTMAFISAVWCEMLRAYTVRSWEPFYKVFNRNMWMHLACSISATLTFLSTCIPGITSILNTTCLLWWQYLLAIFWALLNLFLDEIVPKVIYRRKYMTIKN

[30] = Inhibition of Plasmodium falciparum Dd2 ATP4 G358S mutant assessed as reduction in Na+-ATPase activity incubated for 10 mins in presence of ATP; outline: as §2
[31] = biological target: T2, P-type sodium-transporting ATPase4 (Plasmodium falciparum (isolate 3D7), UniProt A0A143ZZK9); assay: Inhibition of Plasmodium falciparum 3D7 ATP4
T2 sequence (A0A143ZZK9 whole entry): T1 sequence (whole entry)

Structure (SMILES)	EC50 [1] [nM]	EC50 [3] [nM]	EC50 [4] [nM]	EC50 [5] [nM]	EC50 [6] [nM]	EC50 [7] [nM]	intrinsic clearance (CLint) [8] [µL/min/mg]	intrinsic clearance (CLint) [11] [uL/min/10^6 cells]	CC50 [13] [nM]	logD [14]	solubility kinetic [16] [µM]	EC50 [26] [nM]	also measured
N#Cc1cc(NC(=O)[C@H]2c3ccccc3C(=O)N(CC(F)(F)F)[C@@H]2c2cccnc2)ccc1F [SJ-733]	579	533	537	> 10000	95	61							Activity [2]: ~24%
COc1cc(NC(=O)Cn2ccc3cc(F)c(-c4cnn(C)c4)cc32)cc(OC)c1OC	47	44	44	42	10	4	69	1.9	> 40000	3.2	2.7 (≈ 1.18 µg/mL)	7	Activity [9]: Active; Activity [10]: Active; EC50 [12]: 23 nM; EC50 [15]: 40 nM; EC50 [17]: 190 nM; EC50 [18]: 19 nM; Activity [19]: ~24%; Activity [20]: Active; Activity [21]: Active; IC50 [22]: 17.3 nM; log10MIR [23]: 8.7; intrinsic clearance (CLint) [24]: 90 µL/min/mg; Activity [25]: Active; EC50 [27]: 180 nM
Cn1cc(-c2ccc3c(C#N)cn(CC(=O)Nc4ccccc4Cl)c3c2)cn1							62	59	> 40000	3	4.9 (≈ 1.91 µg/mL)	240	IC50 [28]: 230 nM and 1100 nM; inhibition [29]: Active; IC50 [30]: 1100 nM; IC50 [31]: 150 nM
